PTEN del growth – growth suppression of PTEN-null HCT116, primary screen, cell-based, CellTiter-Glo. AID 827, 2007. hit rate 1.2% among 140,000. HCT116 PTEN-null viability, 60 h; stronger effect = lower value. viability, % at 10 µM;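 active means viability at or below a set limit, 4 SD under the median of all tested compounds, cut at about 3.7% in these data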;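 further: PTEN knockout HCT116 line with beta catenin targeted HCT116 as companion control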
Lmaj promast – Leishmania major promastigote growth inhibition, primary screen | Leishmania major promastigotes, resazurin fluorescence viability | inhibition, % at 10 µM | hit rate 9% among 200,000; in the data active means inhibition above about 50%;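 further: promastigotes grown with compound for 44 hours at 28 °C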
TNAP act hi DEA – TNAP activators at high phosphate acceptor level, primary screen, biochemical, luminescence, uHTS; Alkaline phosphatase, tissue-nonspecific isozyme (Homo sapiens), P05186; 200,000 tested, under 10 active; purified TNAP, CDP-star luminescence, 1 M DEA, 30 min; stronger effect = higher value; 0 = EDTA background, 1 = DMSO-only activity; activation factor at 20 µM;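 active means activation factor at least 2 at 20 µM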
Target sequence (P05186 whole entry, looked up): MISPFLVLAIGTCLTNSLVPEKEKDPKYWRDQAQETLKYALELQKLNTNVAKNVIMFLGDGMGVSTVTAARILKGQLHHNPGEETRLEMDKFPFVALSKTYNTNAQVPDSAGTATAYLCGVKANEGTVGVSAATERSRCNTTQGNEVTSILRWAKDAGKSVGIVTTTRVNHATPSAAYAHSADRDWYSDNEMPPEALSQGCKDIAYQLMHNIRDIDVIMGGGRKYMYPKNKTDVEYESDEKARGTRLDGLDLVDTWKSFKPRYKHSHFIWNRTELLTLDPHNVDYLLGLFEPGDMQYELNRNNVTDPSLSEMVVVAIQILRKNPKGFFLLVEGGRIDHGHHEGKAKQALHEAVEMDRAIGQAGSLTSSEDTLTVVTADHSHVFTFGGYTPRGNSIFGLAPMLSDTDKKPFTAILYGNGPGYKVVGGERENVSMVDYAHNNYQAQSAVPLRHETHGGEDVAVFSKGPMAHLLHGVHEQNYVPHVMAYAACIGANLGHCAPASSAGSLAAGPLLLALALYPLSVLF
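Measured by: Luminescent substrate turnover signal | Test system: Human TNAP | Input: TNAP 1/800 final | Dosing: 20 µM single point | Schedule: 30 min, room temperature | Controls: EDTA wells as negative control, DMSO wells as positive control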
TNAP inh noacc – human TNAP enzyme inhibitors, primary screen, biochemical, luminescent, no phosphate acceptor, uHTS. Alkaline phosphatase, tissue-nonspecific isozyme (Homo sapiens), P05186. purified TNAP, CDP-star luminescence, 30 min. inhibition, % at 20 µM. hit rate 0.26% among 200,000. AID 1012, 2008;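 active means tissue-nonspecific alkaline phosphatase inhibition above about 50% at 20 µM in the single-dose screen, limit read from the data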
bCat KO growth – primary screen for growth suppressors in beta-catenin knockout HCT116 cells (colon tumor, human) | hit rate 1.5% among 140,000 | HCT116 beta-catenin knockout viability, CellTiter-Glo, 60 h; stronger effect = lower value | viability, % at 10 µM | AID 818, 2007;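 active means viability at or under a set limit, the compound median less 4 SD, cut at about 6% in these data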
TNAP inh hi DEA – human TNAP enzyme inhibitors, primary screen, biochemical, luminescent, high phosphate acceptor level, uHTS | Alkaline phosphatase, tissue-nonspecific isozyme (Homo sapiens), P05186 | purified TNAP, CDP-star luminescence, 1 M DEA | inhibition, % at 20 µM | hit rate 0.03% among 200,000 | AID 1135, 2008;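 active means over 50% inhibition of tissue-nonspecific alkaline phosphatase at 20 µM in the single-dose screen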
Hits are given with their value; – = inactive; · = no result given. This is a sample that favours compounds with a hit; in the whole collection about 9.6% have one here.

SMILES	PTEN del growth	Lmaj promast	TNAP act hi DEA	TNAP inh noacc	bCat KO growth	TNAP inh hi DEA
CC1CCN(CCOc2ccccc2-c2ccccc2)CC1	–	–	–	–	–	–
COc1ccc(C(C(O)C(=O)c2c[nH]c3ccccc23)N2CCN(c3ccc(OC)cc3)CC2)cc1 (stereo not given)	–	52	–	–	–	–
CCc1ccc(OCC(=O)NC(NC(=S)Nc2ccc(Cl)cc2)C(Cl)(Cl)Cl)cc1 (stereo not given)	–	61	–	–	–	–
Cc1ccc(C(=O)NCCSC2CCCCC2)cc1S(=O)(=O)Nc1ccccc1	–	97	–	–	–	–
Cc1cccc(C)c1NC(=O)CSc1nnc(C)n1CC1CCCO1 (stereo not given)	·	–	–	–	·	–
Cc1ccc2nc(N(CCCN(C)C)C(=O)CN3C(=O)c4ccccc4C3=O)sc2c1	·	–	–	–	·	–
CC1=CC(C)(C)N2C(=O)C3(N=C(N)NC(Nc4ccccc4)=N3)c3cc(C)cc1c32 (stereo not given)	–	96	–	–	–	–
Cc1nc(Nc2nc(CSc3nc4ccccc4[nH]3)cc(=O)[nH]2)nc2ccccc12	3.7	–	–	–	3.6	–
CSc1ncc(CN2CCN(C3CCN(C(C)C)CC3)C(CCO)C2)cn1 (stereo not given)	·	–	–	–	·	–
Cc1cc(C(F)F)nn1CC(=O)Nc1cc([N+](=O)[O-])ccc1F	–	–	–	–	–	–
CNC(=S)NCCc1c[nH]c2ccc(OC)cc12	·	–	–	–	·	–
COc1ccc(-c2ncncc2-c2csc(C)n2)c(O)c1OC	–	–	–	–	–	–
O=S(=O)(c1ccc(N2CCN(Cc3ccc4c(c3)OCO4)CC2)nc1)N1CCOCC1	·	93	–	–	·	–
O=C(NC1CC1)C1CCN(C2CCN(C(=O)Cc3ccc(F)cc3)CC2)CC1	·	–	–	–	·	–
O=C(CCC1CCCN(Cc2ccncc2)C1)NCc1ccc(F)c(F)c1 (stereo not given)	·	92	–	–	·	–
CCCOc1ccc(C(=O)NCC(c2cccs2)N(C)C)cc1 (stereo not given)	–	–	–	–	–	–
CC(C)N(CCNCC(O)COc1ccc(C(C)(C)c2ccccc2)cc1)C(C)C (stereo not given)	·	94	–	–	·	–
CCOC(=O)c1c(-c2ccccc2)csc1NC(=O)c1ccc(S(=O)(=O)N2CC(C)OC(C)C2)cc1 (stereo not given)	–	–	–	–	–	–
CC(NC(=O)/C(C#N)=C/c1cccs1)c1ccccc1 (stereo not given)	·	–	–	–	·	–
CSc1cccc(NC(=S)N(CCCN2CCC(C)CC2)Cc2cccs2)c1	·	60.8	–	–	·	–
CCCCCNC(=O)C1CC=CCC1C(=O)O (stereo not given)	–	–	–	–	–	–
OC(COc1ccc(OCc2ccccc2)cc1)CN1CCOCC1 (stereo not given)	–	97.4	–	–	–	–
CC(C)/C=C/C(=O)N1CCC(N2CCC(C(=O)N3CCOCC3)CC2)CC1	·	–	–	–	·	–
COCCCn1c(SCC(=O)Nc2cccc(C(=O)OC)c2)nnc1-c1ccncc1	–	–	–	–	–	–
CCCCC(c1nnnn1CC1CCCO1)N1CCN(c2nc3ccccc3s2)CC1 (stereo not given)	–	99	–	–	–	–
SMILES	PTEN del growth	Lmaj promast	TNAP act hi DEA	TNAP inh noacc	bCat KO growth	TNAP inh hi DEA
Cc1ccc(NC(=O)N(Cc2ccco2)Cc2cc3cc(C)cc(C)c3nc2Cl)cc1	–	–	–	–	–	–
COCCCn1c(SCC(=O)Nc2sc3c(c2C#N)CCCC3)nnc1-c1ccncc1	–	–	–	–	–	55
CCOc1ccc(C2/C(=C(\O)c3c(C)[nH]c(C(=O)OC)c3C)C(=O)C(=O)N2CCN(C)C)cc1 (stereo not given)	0.7	–	–	–	0.7	–
O=Cc1ccccc1OCCOc1ccccc1C=O	–	72	–	–	–	–
O=C(NCCCn1ccnc1)C1CC2CCC1C2 (stereo not given)	–	–	–	–	–	–
O=C(/C=C/c1cn(CC(O)CN2CCCCCC2)c2ccccc12)c1cccs1 (stereo not given)	1.9	100	–	–	1.2	–
COc1cccc(-c2nn(-c3ccccc3)cc2CN(C)Cc2c(C)nc3ccccn23)c1	·	–	–	–	·	–
CN(N)C(=S)Nc1ccc(Cl)cc1	·	–	–	–	·	–
COc1cc(C2C(Oc3ccccc3C)C(=O)N2Cc2ccc(F)cc2)cc(OC)c1OC (stereo not given)	–	99	–	–	–	–
COc1ccccc1/C=C/C(=O)c1ccc(Cl)cc1	–	86	–	–	–	–
CN1CCN(c2ccc(Cl)cc2NC(=O)C2COc3ccccc3O2)CC1 (stereo not given)	–	99	–	–	–	–
Cc1cccc(N=C2NN=C(c3ccc4c(c3)OCCO4)CS2)c1	–	–	–	–	–	–
CCCCCCn1c(COc2ccccc2F)nnc1SCC(=O)N1c2ccccc2NC(=O)C1(C)C	1.1	55	–	–	1.2	–
COC1CCN(Cc2cn(Cc3ccccc3)nc2-c2cc3ccccc3o2)CC1	·	50	–	–	·	–
COc1cc(C(=O)N/N=C2\CCS(=O)(=O)c3ccc(F)cc32)cc(OC)c1OC	–	–	–	–	–	–
CCCCNC(=O)CNC(=S)N(CCCN1CCOCC1)Cc1cccs1	–	–	–	–	–	–
O=C(CSc1ncccn1)NC(=O)c1ccccc1	·	–	–	–	·	–
CNC(=O)CN(c1cc(OCCOC)c(Cl)cc1Cl)S(=O)(=O)c1ccc(OC)cc1	·	–	–	–	·	–
COC(=O)N/N=C/c1ccccc1	·	–	–	–	·	–
Cc1ccc(NC2=C(Cl)C(=O)c3ccccc3C2=O)cc1	0.8	–	–	–	0.9	–
COc1ccccc1C(=O)NNC(=O)c1ccc(Cl)cc1	·	–	–	–	·	–
O=C(CNC(=O)c1ccccc1)N/N=C/c1ccc([N+](=O)[O-])o1	–	99	–	–	–	–
CCc1nnc(N/N=C/c2c(Cl)cccc2Cl)n1N	–	50	–	–	–	–
Cc1ccc2[nH]c(=O)c(C(c3nnnn3C3CCCC3)N(Cc3cccnc3)Cc3ccco3)cc2c1 (stereo not given)	–	85	–	–	–	–
COc1ccc(-n2ccnc2SCC(=O)NC2CCCC2)c(OC)c1	·	–	–	–	·	–
CCCOc1ccc(-c2nc(C#N)c(NCC3CCCO3)o2)cc1 (stereo not given)	–	92	–	–	–	–
COCCNCCCOc1ccc(Cl)cc1Br	·	65	–	–	·	–
CCN(CC)C(=O)COc1ccc(Br)cc1Cl	–	–	–	–	–	–
